Assay results published in ChEMBL document CHEMBL5678801, “A benzothiophene inhibitor of mitogen-activated protein kinase-activated protein kinase 2 inhibits tumor necrosis factor alpha production and has oral anti-inflammatory efficacy in acute and chronic models of inflammation” (J Pharmacol Exp Ther, 2010).

Legend:
[1] = target: T1, Mitogen-activated protein kinase kinase kinase 5 (Homo sapiens, UniProt Q99683); assay: Inhibition of ASK1 (unknown origin)
T1 sequence (Q99683 whole entry): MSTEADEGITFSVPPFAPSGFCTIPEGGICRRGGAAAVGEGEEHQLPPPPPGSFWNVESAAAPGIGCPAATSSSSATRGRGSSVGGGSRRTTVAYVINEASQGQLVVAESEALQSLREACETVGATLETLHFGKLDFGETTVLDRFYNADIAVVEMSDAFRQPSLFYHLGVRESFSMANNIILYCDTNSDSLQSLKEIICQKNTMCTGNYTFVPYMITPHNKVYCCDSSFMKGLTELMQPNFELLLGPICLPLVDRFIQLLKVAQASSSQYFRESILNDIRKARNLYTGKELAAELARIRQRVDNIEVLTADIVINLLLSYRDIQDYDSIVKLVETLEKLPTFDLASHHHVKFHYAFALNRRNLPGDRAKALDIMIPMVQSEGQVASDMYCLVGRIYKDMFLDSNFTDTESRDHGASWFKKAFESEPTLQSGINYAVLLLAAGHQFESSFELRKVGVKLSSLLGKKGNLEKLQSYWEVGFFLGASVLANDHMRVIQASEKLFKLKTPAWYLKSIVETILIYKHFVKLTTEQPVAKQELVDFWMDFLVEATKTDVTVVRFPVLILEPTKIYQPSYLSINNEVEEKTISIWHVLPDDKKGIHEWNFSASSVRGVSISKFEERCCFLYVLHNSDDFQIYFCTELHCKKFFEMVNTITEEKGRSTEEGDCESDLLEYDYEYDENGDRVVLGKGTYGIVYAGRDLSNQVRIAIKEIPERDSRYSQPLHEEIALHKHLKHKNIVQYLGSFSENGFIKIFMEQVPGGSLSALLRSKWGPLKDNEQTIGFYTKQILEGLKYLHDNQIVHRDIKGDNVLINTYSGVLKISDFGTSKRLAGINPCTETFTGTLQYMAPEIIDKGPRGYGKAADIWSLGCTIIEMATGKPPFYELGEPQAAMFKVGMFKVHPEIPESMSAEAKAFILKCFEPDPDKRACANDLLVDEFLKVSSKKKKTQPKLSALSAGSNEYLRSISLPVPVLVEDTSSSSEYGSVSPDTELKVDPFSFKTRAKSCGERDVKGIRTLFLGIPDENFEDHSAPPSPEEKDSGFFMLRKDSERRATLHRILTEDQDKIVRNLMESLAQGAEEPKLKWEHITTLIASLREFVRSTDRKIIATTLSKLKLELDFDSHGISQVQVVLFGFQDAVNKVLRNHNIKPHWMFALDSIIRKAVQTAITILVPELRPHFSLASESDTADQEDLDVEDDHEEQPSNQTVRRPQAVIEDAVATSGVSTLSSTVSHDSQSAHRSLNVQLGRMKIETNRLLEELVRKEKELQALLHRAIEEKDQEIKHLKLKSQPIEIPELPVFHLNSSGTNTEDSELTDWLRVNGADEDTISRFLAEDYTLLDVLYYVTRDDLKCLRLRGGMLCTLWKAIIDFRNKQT
Method in brief: (§1)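 Kinase panel: 200 kinases were first screened at 1 μM inhibitor for percent inhibition. Those above 50% inhibition were then titrated for IC50. MgATP was fixed at the Km(app) determined for each enzyme.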

[2] = Inhibition of IL-6 production in LPS induced human Whole blood cell preincubated with compound for 1 hr followed by LPS induction and measured after 16 hrs; type: functional, cell-based
Method in brief: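 Human whole blood was stimulated ex vivo with LPS 100 ng/ml. Plasma cytokines were read by MSD 4-plex: TNFα at 4 h; IL-1β, IL-6 and IL-8 at 16 h. Data are means ±S.E.M. of two independent experiments in duplicate, three donors. IC50 by 4-parameter nonlinear regression.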

[3] = Plasma concentration in po dosed LPS-induced Lewis rat model at ED50 concentration measured after 5.5 hrs of initial dose by LC-MS/MS analysis; type: ADME, organism-based
Method in brief: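 Male Lewis rats (225-250 g, 5 per group) were fasted 18 h, then dosed orally at 0.2-60 mg/kg as a suspension in 0.5% methylcellulose/0.025% Tween 20. LPS 1 mg/kg was given i.v. 4 h later. Blood was taken by cardiac puncture 90 min after LPS. Serum TNFα was read by ELISA and drug by LC-MS/MS, three independent experiments. 4-parameter fit. Unbound values were corrected with measured rat plasma protein binding.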

[4] = target: MAP kinase-activated protein kinase 2 (Homo sapiens, UniProt P49137); assay: Binding affinity to recombinant N-terminal truncated MK2 (45 to 371 residues) (unknown origin) expressed in Escherichia coli assessed as inhibition constant measured after 15 mins by surface plasmon resonance spectroscopy analysis
[5] = target: T2, Phosphorylase b kinase gamma catalytic chain, liver/testis isoform (Homo sapiens, UniProt P15735); assay: Inhibition of PhKgamma2 (unknown origin); method in brief: as §1
T2 sequence (P15735 whole entry): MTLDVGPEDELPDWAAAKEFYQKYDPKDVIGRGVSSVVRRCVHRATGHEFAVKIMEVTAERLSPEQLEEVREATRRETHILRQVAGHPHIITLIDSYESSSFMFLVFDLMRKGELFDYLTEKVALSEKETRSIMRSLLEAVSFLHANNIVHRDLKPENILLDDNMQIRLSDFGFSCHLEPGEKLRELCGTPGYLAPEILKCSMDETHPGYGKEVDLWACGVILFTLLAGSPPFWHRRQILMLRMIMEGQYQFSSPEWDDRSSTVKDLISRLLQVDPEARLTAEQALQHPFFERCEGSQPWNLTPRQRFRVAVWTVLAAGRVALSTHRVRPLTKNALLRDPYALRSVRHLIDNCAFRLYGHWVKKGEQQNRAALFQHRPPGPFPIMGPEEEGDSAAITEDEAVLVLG

[6] = Antiinflammatory activity in human PBMC cells assessed as inhibition of LPS induced IL-1 beta production preincubated for 1 hr followed by LPS stimulation and measured after 16 hrs by MSD analysis; type: functional, cell-based
Method in brief: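 Human PBMCs were pretreated with compound for 1 h (<1% DMSO final), then stimulated with LPS 100 ng/ml at 37°C. Cytokines in culture media were read by MSD 4-plex: TNFα at 4 h; IL-1β, IL-6 and IL-8 at 16 h. Data are means ±S.E.M. of two independent experiments in duplicate, three donors. IC50 by 4-parameter nonlinear regression.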

MAP kinase-activated protein kinase 2, sequence (P49137 whole entry, the tested form may be a part, canonical isoform): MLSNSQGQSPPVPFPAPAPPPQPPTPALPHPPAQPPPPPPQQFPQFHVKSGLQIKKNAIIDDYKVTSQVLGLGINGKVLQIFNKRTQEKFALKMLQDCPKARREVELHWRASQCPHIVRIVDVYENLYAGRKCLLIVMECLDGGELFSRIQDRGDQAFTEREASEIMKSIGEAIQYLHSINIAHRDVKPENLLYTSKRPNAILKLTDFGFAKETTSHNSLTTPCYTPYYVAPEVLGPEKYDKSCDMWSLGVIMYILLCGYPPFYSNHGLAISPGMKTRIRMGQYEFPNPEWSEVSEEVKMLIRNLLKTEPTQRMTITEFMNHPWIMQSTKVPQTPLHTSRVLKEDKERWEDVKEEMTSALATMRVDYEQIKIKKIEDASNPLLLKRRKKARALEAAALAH

IC50 [1]: 0.06 µM | IC50 [2]: 10.3 µM | concentration at 5.5 h [3]: 1400 nM | Ki [4]: 0.003 µM | IC50 [5]: 0.528 µM | IC50 [6]: 2.71 µM
SMILES: Cc1ccc(-c2ccc3c(ccc4sc5c(c43)NC[C@@H](C)NC5=O)n2)cn1
